# Assay results as given in ChEMBL document CHEMBL4765251, “Efficient identification of novel anti-glioma lead compounds by machine learning models” (Eur J Med Chem, 2020).
# Experiments:
# U-251 = experiment: Antiproliferative activity against human U251MG cells assessed as cell growth inhibition measured after 72 hrs by SRB assay; assay type: functional, cell-based; settings: U-251, 72 h
# C6 = experiment: Antiproliferative activity against rat C6 cells assessed as cell growth inhibition measured after 72 hrs by SRB assay; assay type: functional, cell-based; settings: C6, 72 h
# Astrocyte = experiment: Cytotoxicity against Wistar rat astrocytes assessed as cell growth inhibition at 100 uM measured after 72 hrs by SRB assay; assay type: cell-based
# [1] = Selectivity index, ratio of CC50 for Wistar rat astrocytes to EC50 for rat C6 cells
# Summary of the method: (§1)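 Selectivity index is astrocyte CC50 divided by the glioma-line EC50, both from 72 h SRB assays. No index is given when astrocyte cytotoxicity could not be calculated at the highest concentration tested.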
# [2] = Cytotoxicity against Wistar rat astrocytes assessed as cell growth inhibition measured after 72 hrs by SRB assay; assay type: cell-based, Astrocyte
# Summary of the method: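 Primary astrocytes taken from the cortex of 2-day-old Wistar rats by mechanical dissociation, grown on poly-L-lysine in high-glucose DMEM and treated at 90% confluence (12-15 days). Exposed to 0.1-100 µM for 72 h, then SRB assay with absorbance read at 510 nm against DMSO controls. Mean ± SD of three independent assays.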
# Rattus norvegicus = species on record: Rattus norvegicus; experiment: Inhibition of TrxR in rat liver assessed as reduction in TNB formation using DTNB and NADPH as substrate at 100 uM preincubated with enzyme for 15 mins followed by NADPH addition by absorbance based analysis; assay type: tissue-based
# Summary of the method: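 TrxR activity was measured at 37 °C in 100 mM potassium phosphate pH 7.0 with 2 mg/mL DTNB and 0.01 mg/mL enzyme. Enzyme was preincubated for 15 min with compound or DMSO, then the reaction was started with 0.2 mg/mL NADPH. TNB formation was followed at 412 nm (ε 13.6 mM-1 cm-1). Assays were run in duplicate, with enzyme-free blanks subtracted.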
# [3] = Selectivity index, ratio of CC50 for Wistar rat astrocytes to EC50 for human U-251 MG cells; summary of the method: as §1
# U-87 MG = experiment: Antiproliferative activity against human U87MG cells assessed as cell growth inhibition measured after 72 hrs by SRB assay; assay type: functional, cell-based, U-87MG ATCC
# Summary of the method: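 U87MG human glioma cells grown in DMEM with 10% FBS at 37 °C, used up to 30 passages and treated at 40-50% confluence. Exposed to 0.1-100 µM for 72 h, with DMSO at most 0.1% final. TCA-fixed, stained with SRB, dye solubilized in Tris pH 10.5, read at 510 nm, expressed as % of DMSO controls. Mean ± SD of three independent assays.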
# [4] = Selectivity index, ratio of CC50 for Wistar rat astrocytes to EC50 for human U87MG cells; summary of the method: as §1
SMILES,EC50 (U-251),EC50 (C6),Activity (Astrocyte),Ratio CC50/EC50 [1],CC50 at 72 h [2],inhibition (Rattus norvegicus),Ratio CC50/EC50 [3],EC50 (U-87 MG),Ratio CC50/EC50 [4]
O=C(/C=C/c1ccc(Cl)s1)c1ccc(N2CCCCC2)cc1,> 50 µM,36.6 µM,Non-Toxic,–,–,–,–,–,–
O=C(/C=C/c1ccc([N+](=O)[O-])o1)c1ccc(N2CCNCC2)cc1,16.7 µM,1.5 µM,–,29.5,44.3 µM,0%,2.6,4.9 µM,9
Cc1ccc(S(=O)(=O)/N=C/c2ccc(F)cc2)cc1,> 50 µM,48.9 µM,Non-Toxic,–,–,–,–,–,–
Cc1ccc(C(=O)/C=C/c2ccco2)cc1,23.3 µM,7.8 µM,–,–,> 100 µM,–,–,19.2 µM,–
O=C(/C=C/c1ccco1)c1ccc(C2CCCCC2)cc1,26.4 µM,> 50 µM,Non-Toxic,–,–,–,–,–,–
CCCCc1ccc(C(=O)/C=C/c2ccco2)cc1,6.4 µM,8.4 µM,–,–,> 100 µM,60.4%,–,12.3 µM,–
O=C(/C=C/c1ccc([N+](=O)[O-])o1)c1ccc(C2CCCCC2)cc1,4.4 µM,5.1 µM,–,11.2,57.2 µM,–,13,9.5 µM,6
CCC(=O)Oc1cccc2ccc(/C=C/c3ccccc3[N+](=O)[O-])nc12,10.1 µM,6.3 µM,–,8.7,55.2 µM,–,5.4,10.5 µM,5.3
Cc1nonc1C(=O)c1no[n+]([O-])c1C(=O)c1nonc1C,> 50 µM,> 50 µM,Non-Toxic,–,–,–,–,–,–
O=C(/C=C/c1ccc([N+](=O)[O-])o1)c1ccc(-c2ccccc2)cc1,24.6 µM,17.7 µM,Non-Toxic,–,–,–,–,–,–
COc1ccc(/C=C/C(=O)c2ccc(-c3ccccc3)cc2)cc1,> 50 µM,> 50 µM,Non-Toxic,–,–,–,–,–,–
COc1ccc(/C=C/C(=O)c2cccc(Br)c2)cc1,32.1 µM,22.3 µM,Non-Toxic,–,–,–,–,–,–
C[N+](=O)c1ccc(/C=C/C(=O)c2ccc(N3CCOCC3)cc2)o1,37.8 µM,6.6 µM,–,11.5,75.8 µM,–,2,9.8 µM,7.7
O=C(/C=C/c1ccc([N+](=O)[O-])o1)c1ccc(N2CCCC2)cc1,35.9 µM,16.4 µM,–,4,65.8 µM,–,1.8,35.4 µM,1.8
CN(C)c1ccc(/C=C/C(=O)c2ccc(-c3ccccc3)cc2)cc1,> 50 µM,49.5 µM,Non-Toxic,–,–,–,–,–,–
O=C(/C=C/c1ccc(Cl)s1)c1ccc(-n2ccnc2)cc1,35.1 µM,14.5 µM,Non-Toxic,–,–,–,–,–,–
O=C(/C=C/c1ccc([N+](=O)[O-])o1)c1ccc(Br)cc1,21.4 µM,2.7 µM,–,31.6,85.4 µM,–,3.9,12.6 µM,6.7
Cc1ccc(S(=O)(=O)CC(=O)c2ccc(Cl)cc2Cl)cc1,> 50 µM,> 50 µM,Non-Toxic,–,–,–,–,–,–

SMILES,EC50 (U-251),EC50 (C6),Activity (Astrocyte),Ratio CC50/EC50 [1],CC50 at 72 h [2],inhibition (Rattus norvegicus),Ratio CC50/EC50 [3],EC50 (U-87 MG),Ratio CC50/EC50 [4]
O=C(/C=C/c1ccc([N+](=O)[O-])o1)c1ccc(N2CCCCC2)cc1,> 50 µM,48.7 µM,Non-Toxic,–,–,–,–,–,–
CSc1ccc(C(=O)/C=C/c2ccc([N+](=O)[O-])o2)cc1,14.2 µM,1.6 µM,–,17.7,28.4 µM,56.4%,2,3.9 µM,7.3
CC(C)Oc1ccc(C(=O)NC(=S)Nc2cccc3ccccc23)cc1,> 50 µM,> 50 µM,Non-Toxic,–,–,–,–,–,–
O=C(CS(=O)(=O)c1ccccc1)c1cc2ccccc2o1,> 50 µM,> 50 µM,Non-Toxic,–,–,–,–,–,–
CC(=O)c1ccc(NCCC(=O)c2cccs2)cc1,> 50 µM,46.6 µM,Non-Toxic,–,–,–,–,–,–
Cc1ccc(N2C(=O)CC(Sc3ncccc3C(=O)O)C2=O)cc1Cl (stereo not given),> 50 µM,> 50 µM,Non-Toxic,–,–,–,–,–,–
O=C(/C=C/c1cccc([N+](=O)[O-])c1)c1ccc(N2CCCCC2)cc1,20.3 µM,32.5 µM,Non-Toxic,–,–,–,–,–,–
Cc1no[n+]([O-])c1C(=O)c1no[n+]([O-])c1C(=O)c1no[n+]([O-])c1C,> 50 µM,> 50 µM,Non-Toxic,–,–,–,–,–,–
COc1ccc(/C=C/C(=O)c2cccc(I)c2)cc1,21.4 µM,14.6 µM,–,>6.8,> 100 µM,–,>4.7,13.4 µM,>7.5
CSc1ccc(C(=O)/C=C/c2ccco2)cc1,24 µM,14.4 µM,–,–,98 µM,–,–,45.1 µM,–
O=C(/C=C/c1ccc([N+](=O)[O-])s1)c1ccc(-n2ccnc2)cc1,9.4 µM,1.9 µM,–,21.3,40.4 µM,–,4.3,10.1 µM,4
Cc1ccc(S(=O)(=O)CC(=O)c2cccc([N+](=O)[O-])c2)cc1,> 50 µM,> 50 µM,Non-Toxic,–,–,–,–,–,–
O=C(/C=C/c1ccco1)c1ccc(N2CCOCC2)cc1,> 50 µM,23.6 µM,Non-Toxic,–,–,–,–,–,–
CC(C)(C)c1ccc(C(=O)/C=C/c2ccco2)cc1,16.4 µM,18.5 µM,–,–,88.7 µM,3.6%,–,32.3 µM,–
CC(C)(C)c1ccc(C(=O)/C=C/c2ccc([N+](=O)[O-])o2)cc1,44.5 µM,28.6 µM,Non-Toxic,–,–,–,–,–,–
O=C(/C=C/c1ccc([N+](=O)[O-])o1)c1ccc(I)cc1,12.5 µM,2.1 µM,–,32.5,68.2 µM,–,5.4,5.2 µM,13.1
O=C(/C=C/c1ccc([N+](=O)[O-])o1)c1ccc(-n2ccnc2)cc1,22.6 µM,3.5 µM,–,12.9,45.3 µM,–,2,13.4 µM,3.4
O=C(/C=C/c1ccc([N+](=O)[O-])cc1)c1ccc(N2CCCCC2)cc1,> 50 µM,> 50 µM,Non-Toxic,–,–,–,–,–,–
